Source: ChEMBL document CHEMBL4373674, “Structural modification of azolylacryloyl derivatives yields a novel class of covalent modifiers of hemoglobin as potential antisickling agents” (Medchemcomm, 2019)
Activity calls are given as the source filed them. No cut-off for these calls is given here.

Experiments:
[1] = target: T1, Hemoglobin HbA (Homo sapiens) (UniProt P69905+P68871); test: Drug reactivity against betacys93 in hemoglobin (unknown origin) assessed as betacys93-compound adduct formation at 2 mM incubated for 2 hrs by UPLC-MS analysis relative to control; type: protein-complex assay; conditions: in the assay text read “by DTNB disulfide exchange assay” for “by UPLC-MS analysis”
Procedure, shortened: (§1)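 Hb (50 µM in PBS) was reacted with 2 mM compound (final) at room temperature for 2 h or 16 h. Hb was recovered by centrifugation and 10 kDa ultrafiltration, then washed. Samples were incubated in 0.1 M potassium phosphate pH 8.0 with DTNB for 1 h at 25 °C. Hb content was taken from A576 and free thiol from 2-nitrobenzoate at A412 (ε 14 150 M-1 cm-1). Values are the mean of quadruplicates ± SD. % adduct = 100 − available SH from two βCys93.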

Erythrocyte = test: Anti-sickling activity in RBC derived from patient homozygous SS at 2 mM […] by microscopic analysis relative to control; type: functional, Homo sapiens
[2] = target: T1, Hemoglobin HbA (Homo sapiens); test: Binding affinity to hemoglobin in whole blood (unknown origin) incubated for 2 hrs; type: tissue-based
Procedure, shortened: (§2)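 Normal human whole blood at 20% hematocrit was incubated with compound (1 mM and 2 mM final) for 2 h at 37 °C. Hb–O2 affinity was then measured from oxygen equilibrium curves. Runs were done at least in triplicate.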

[3] = target: T1, Hemoglobin HbA (Homo sapiens); test: Drug reactivity against betacys93 in hemoglobin (unknown origin) assessed as betacys93-compound adduct formation at 2 mM incubated for 16 hrs by UPLC-MS analysis relative to control; type: protein-complex assay; conditions: in the assay text read “by DTNB disulfide exchange assay” for “by UPLC-MS analysis”; procedure, shortened: as §1
[4] = target: T1, Hemoglobin HbA (Homo sapiens); test: Binding affinity to hemoglobin in whole blood (unknown origin) at 2 mM incubated for 8 hrs; type: tissue-based
Procedure, shortened: (§3)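 Normal whole blood was incubated with 2 mM compound at 37 °C for up to 24 h. Aliquots taken at 1, 2, 4, 8 and 24 h were assessed by oxygen equilibrium curves, with DMSO as vehicle control.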

[5] = target: T1, Hemoglobin HbA (Homo sapiens); test: Binding affinity to hemoglobin in whole blood (unknown origin) at 2 mM incubated for 2 hrs relative to control; type: tissue-based; procedure, shortened: as §2
[6] = target: T1, Hemoglobin HbA (Homo sapiens); test: Binding affinity to hemoglobin in whole blood (unknown origin) at 1 mM incubated for 2 hrs relative to control; type: tissue-based; procedure, shortened: as §2
[7] = target: T1, Hemoglobin HbA (Homo sapiens); test: Drug reactivity against betacys93 in hemoglobin (unknown origin) assessed as free SH in betacys93 at 2 mM incubated for 16 hrs by UPLC-MS analysis relative to control; type: protein-complex assay; conditions: in the assay text read “by DTNB disulfide exchange assay” for “by UPLC-MS analysis”; procedure, shortened: as §1
[8] = target: T1, Hemoglobin HbA (Homo sapiens); test: Binding affinity to hemoglobin in whole blood (unknown origin) at 2 mM incubated for 24 hrs; type: tissue-based; procedure, shortened: as §3
[9] = Acute toxicity in Swiss albino mouse assessed as mortality at 5000 mg/kg, po via gavage measured after 24 hrs by OECD 423 guideline based method; type: organism-based; conditions: in vivo
Procedure, shortened: (§4)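 Male and female Swiss albino mice (22–27 g, 8–10 weeks) were held at about 23 °C on a 12 h light/dark cycle with free food and water. Dosing was a single oral gavage of a 10% suspension in water with 0.5% Tween 80. Groups of n = 3 received 2000 mg/kg (days 1 and 2) or 5000 mg/kg (day 3). Toxic signs and mortality were watched for 24 h.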

[10] = Drug reactivity against cysteine in PBS buffer assessed as assessed as cysteine-compound adduct formation at 2 mM incubated for 3 hrs by UPLC-MS analysis relative to control
[11] = Acute toxicity in Swiss albino mouse assessed as mortality at 2000 mg/kg, po via gavage measured after 24 hrs by OECD 423 guideline based method; type: organism-based; conditions: in vivo; procedure, shortened: as §4
[12] = Drug reactivity against cysteine in PBS buffer at 2 mM incubated for 3 hrs by UPLC-MS analysis relative to control

T1 sequence (P68871 2-147 partner limits assumed): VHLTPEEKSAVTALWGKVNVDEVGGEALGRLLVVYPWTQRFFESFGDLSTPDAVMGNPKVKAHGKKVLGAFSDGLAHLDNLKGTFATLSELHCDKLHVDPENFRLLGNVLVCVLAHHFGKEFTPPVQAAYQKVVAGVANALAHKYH
T1 sequence (P69905 2-142 limits assumed): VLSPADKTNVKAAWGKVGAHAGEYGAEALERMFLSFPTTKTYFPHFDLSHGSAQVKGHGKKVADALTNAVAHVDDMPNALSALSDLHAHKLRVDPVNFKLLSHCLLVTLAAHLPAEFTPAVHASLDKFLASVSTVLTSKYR

Row | SMILES | Activity [1] [%] | Activity (Erythrocyte) [%] | Activity [2] | Activity [3] [%] | Activity [4] | Activity [5] [%] | Activity [6] [%] | Activity [7] [%] | Activity [8] | Activity [9] | Activity [10] [%] | Activity [11] | Activity [12] [%]
1 | O=C(O)CCCOc1ccc(C(=O)/C=C/c2ncc[nH]2)cc1Cl | 11 | 2 | Active | 30 | Active | 4.5 | 1.9 | 70 |  |  |  |  | 
2 | COc1ccc(C(=O)/C=C/c2ncc[nH]2)cc1 | 11 | 9 | Active | 37 |  | 11.8 | 8.2 | 63 | Active | Toxic | 77 | Non-Toxic | 23
3 | COc1ccc(C(=O)/C=C/c2ncc[nH]2)cc1OC | 9 | 5 | Active | 20 | Active | 6.5 | 6.5 | 80 |  |  | 53.7 |  | 46.3
4 | O=C(/C=C/c1ncc[nH]1)c1ccc(OC2CCCCO2)cc1 (configuration not stated) |  | 7 | Active |  |  | 15.2 | 9.9 |  | Active |  | 54.9 |  | 45.1
5 | O=C(/C=C/c1ncc[nH]1)c1ccccc1 | 10 | 7 | Active | 21 |  | 11.3 | 7 | 79 | Active |  | 19.6 |  | 80.4
